Assay results: the EternaBench riboswitch data

Test system: MS2 coat protein
Assay: apparent Kd, MS2 coat protein; higher = weaker binding; RNA-MaP array; FMN 200 µM where present
Procedure, shortened: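 Two titrations, one without ligand and one with constant ligand, were run with SNAP-549-labelled MS2 coat protein from 0.7 or 1.5 nM, doubling to 3 µM. The targets were designs transcribed by stalled E. coli RNA polymerase on Illumina sequencing-chip clusters, in 100 mM Tris-HCl pH 7.5, 80 mM KCl, 4 mM MgCl2, BSA, DTT, yeast tRNA and Tween-20. The apparent Kd is the median of filtered per-cluster binding-curve fits, with green signal normalised to red-channel RNA signal and control-cluster median Fmax.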

[1] = designed as: OFF switch for flavin mononucleotide, no ligand
[2] = ligand present: flavin mononucleotide, designed as: OFF switch for flavin mononucleotide
[3] = designed as: ON switch for flavin mononucleotide, no ligand
[4] = ligand present: flavin mononucleotide, designed as: ON switch for flavin mononucleotide

| Sequence | apparent Kd [1] [nM] | apparent Kd [2] [nM] | apparent Kd [3] [nM] | apparent Kd [4] [nM] |
| --- | --- | --- | --- | --- |
| CGAUAAAGGUGAGGAUAUGAGAAUAGAAAGAAAUCAGAAGGCACACAUGAGGAUCACCCAUGUGAGUUCUUGAGAUUACAUGGU | 14.9 | 15.1 |  |  |
| CGAUAGUGUCGUUAUCCGUAGCGAACAUGAGGAUCACCCAUGUAGGAUAUGUUACUAAACUAGUAACAGAAGGGCGUGAGUCUU | 129 | 161 |  |  |
| CGAUAUAUGAAGGGCGAAAACGCACAUGAGGAUCACCCAUGUAGAAGGCGAUCCGCAACGCGGAUCGAGGAUAUAUAGUAUACA | 21.1 | 23 |  |  |
| CGAUAUGAUGCAGGAUAUCUAUCUUGAAUGAGGAGAGAAGGGCAAAGGGAGACAUAAGCCUUAUUACAUGAGGAUCACCCAUGU | 13.3 | 11.3 |  |  |
| CGAUCCCUGUAGAAGGGAGCACCGCAAAACGUGAACCGGUCGCACCGGUGCUUAGGAUAUACAUGAGGAUCACCCAUGUAAAGG | 15.3 | 20.2 |  |  |
| CGAUUUACUGAGGAUAUUGCAUCACCCGACUGAUAAGAAGGCAGAACAUGAGGAUCACCCAUGUGGGUACUCAC | 80.5 | 91.1 |  |  |
| CGCAAACAUGAGGAUCACCCAUGUCAUUGUGGUCAAGGAUAUGGGUUCCUAAAUGGAACACCAGAAGGUGAAAAGA |  |  | 164 | 33.5 |
| CGCAAGGAUACAUGAGGAUCACCCAUGUCAGAAAGGGUAAUCAGAAGGUACAAUUAGAGAUAGAGUAAGGAUAUGAAAUUUGCG |  |  | 966 | 313 |
| CGCAAUAUACAGAAGGAGUUAUUUAGAGGUUUACUAGGAUAUGUUCACAUGAGGAUCACCCAUGUCAUAUGGUUUUUUAUUGCG | 10.1 | 8.96 |  |  |
| CGCACGAGGCAAGGAUAUGCUGACAUGAGGAUCACCCAUGUGAGCAUGGGUCUGGUACGGGAUCAGCAGAAGGUGCACCGAGGU | 18.5 | 18.8 |  |  |
| CGCACUAUACAUGAGGAUCACCCAUGUUAUUAUGAGAUAGUCAGAAGGCAUUGUUUGUGAAAUUAUGAGGAUAUGAAUAGUGCG |  |  | 146 | 79.3 |
| CGCCAAUUGGCACAGGAUAUGAGCAUGCUCACAUGAGGAUCACCCAUGUGAUUACCAACGCAAAAUCAGAAGGGUGCCCUCGUCA |  |  | 147 | 97.1 |
| CGCCAUCCCGUUGGCGUGAGGAUACCAGAAGGGACGAUCUCACAUGAGGAUCACCCAUGUUAUAGUCAGGAUAUGGGUUCAUCA |  |  | 135 | 14.2 |
| CGCCGCACCGGCCUGCGGCAGGGUCAGGAUAUACAUGAGGAUCACCCAUGUGAACGGUGCCCUAUGUAGAAGGGACGAAAAGAA | 22.8 | 37.5 |  |  |
| CGCCUCAGUUCAGGAUAUGUAUGGGUCUAACGAACAGAAGGGAACAUGAGGAUCACCCAUGUAAAUAGGGCCAAAGGCUUGAUA | 35.8 | 208 |  |  |
| CGCGAACAUGAGGAUCACCCAUGUGAAAAACACAGAGGAUAUGUCGCAUGCGUGUAAAAGACAGAAGGCUGUCGCG |  |  | 45.5 | 21.9 |
| CGCGGACAAGAGAAGGCCAGACCUCGGAACUUGAGGCACCGCUAGGCAUGGAGGAUAUCUUGACAUGAGGAUCACCCAUGUACA |  |  | 86.3 | 18.1 |
| CGCUAAUUAAUUAUAUUAAUUAUACAGGAUAUGUAACAUGAGGAUCACCCAUGUAUUCAAUGUAAACAGAAGGGUAUAUUAGCG | 10.7 | 16.2 |  |  |
| CGCUAUGACAUAGGAUAUUGAUACAUGAGGAUCACCCAUGUCAACCAUGAAGCUCGAUUUGUUGACAAGAAGGAUGUGGUAGCG |  |  | 165 | 44.7 |
| CGCUCACAUGAGGAUCACCCAUGUCCUAGGAGGUCAGGAUAUAGCUCGGAUGCGUUGAGGCUAGAAGGGACAGCUG |  |  | 259 | 84.7 |
| CGCUGUCAUGCAGGAUAUGCAUUGGAUUACAAUGCAGAAGGGCGAUUACAUGAGGAUCACCCAUGUGUAGACGGUGAAGAAGAG |  |  | 137 | 13.1 |

| Sequence | apparent Kd [1] [nM] | apparent Kd [2] [nM] | apparent Kd [3] [nM] | apparent Kd [4] [nM] |
| --- | --- | --- | --- | --- |
| CGGAAACAAGGAUAUACAUGAGGAUCACCCAUGUCGCUAACUGCGCUCUUGUGAUCCGGUAGAAGGUGUGAAUA | 29.8 | 41 |  |  |
| CGGAUCGCAUGAGGAUAUGGUCAGGUUUCCUGACCAGAAGGCAUGUCAUAAGACAUGAGGAUCACCCAUGUAGUUAAGAUCCGA |  |  | 577 | 40.2 |
| CGGCAUCAUGUAGGAUAUGCGUGGCGAAGCUAUGCAGAAGGACAUGAGGAUCACCCAUGUCUUACCUAGCGUACUAGGUUGCCG | 6.37 | 16.1 |  |  |
| CGGCGGAAAGGAUAUGCAGUUAUAUCAAAAUGUGGGCCACGACAUGAGGAUCACCCAUGUAGAAGGUUCAGCCG | 16 | 13.4 |  |  |
| CGGCGGAAAGGAUAUGCAUUAAUAUCAAUAUGUGGGCCACGACAUGAGGAUCACCCAUGUAGAAGGUUCAGCCG | 21.8 | 16.8 |  |  |
| CGGUAGGGAGGAUAUCCAAUAUAUGACAUGAGGAUCACCCAUGUUUCCACUCGUACCUCCGGAGAAGGCCCAUCCC | 19.7 | 20.4 |  |  |
| CGGUCAUGAGGAUAUCGAGGUUAGUACAUGAGGAUCACCCAUGUUAUCCAGGUGUCGGUUCGAGAAGGCAUGUCCG | 461 | 753 |  |  |
| CGGUCCCAUGUGAGGAUAUCGGAGCGAAAAUACUGCGAGAAGGUACAUGAGGAUCACCCAUGUCUCCUAUUGCC | 16.5 | 32.5 |  |  |
| CGGUGACGUGUAGGAUAUGGCGAUGGGUUUUGGCCAGAAGGACAUGAGGAUCACCCAUGUGGUAGAGGGCUGGCGGCUGCCCGU | 13.6 | 57.5 |  |  |
| CGGUGGUCAGGAUAUACGAACAUGUCGCCAGAUGUCAUGGUACAUGAGGAUCACCCAUGUAGAAGGGAGUAGGU | 181 | 171 |  |  |
| CGUAUAUGGGAGAAGGCAUGUCCCAAAGGGCUAUGAGGAUAUCCUAAGUGUACGCUUUGCGACAUGAGGAUCACCCAUGUAGCA |  |  | 10.5 | 6.36 |
| CGUAUGAUGUCAGGAUAUGACGCUGAGAGCACGUCAGAAGGGACAUGAGGAUCACCCAUGUUGGGCUAAUGAAGCUAUGGCACU | 14.6 | 43.5 |  |  |
| CGUAUGUCAGGAUAUGCGUAAGCCGGUCAGGGCGAGCGGCAGCAGAAGGGACAUGAGGAUCACCCAUGUUCGGG | 64.6 | 47.8 |  |  |
| CGUAUGUCAGGAUAUGCGUAUGCCACCCAGGACGGGCGGCAGCAGAAGGGACAUGAGGAUCACCCAUGUUCGGG | 75 | 68.4 |  |  |
| CGUCCGUGGGUAGUGAUCGUACAUGAGGAUCACCCAUGUGAGAAGGAUAUGCAUGCACGUGGACAGCAGAAGGUCUCACAACAA | 238 | 101 |  |  |
| CGUCUCAUAGGAUAUGCACGGAGGCAGGUCCUUGGCAACACACAUGAGGAUCACCCAUGUAGAAGGAUGCUACG | 19.4 | 30.5 |  |  |
| CGUGACUACAUAGGAUAUUGAUACAUGAGGAUCACCCAUGUCACCCAUUUAUAUAUUAGUGUUGACAAGAAGGAUGUGGUCACG |  |  | 16.2 | 7.25 |
| CGUGCGUAUGUGAGGAUAUGCUGGUCCUUGGAUCGGCAGAAGGCACAUGAGGAUCACCCAUGUGGUGUCGUCCA | 85.8 | 64.5 |  |  |
| CGUGUUGACGAAGGAUAUGGAUACAUGAGGAUCACCCAUGUAUAUUUUGUGAUCAUAUUUAUGAUCCAGAAGGUCGUUGACACG | 56.9 | 131 |  |  |
| CGUUGAUGAGGAUAUCGAUGUUAGUACAUGAGGAUCACCCAUGUUAUCCAAGUGUCGGAUCGAGAAGGUAUUGGAC | 320 | 306 |  |  |
| CGUUGUGAAGAGGAUAUCCAACAAAGUUGUCAAGGAGAAGGCUUCACAUGAGGAUCACCCAUGUUAUGCCUUAU | 18.2 | 80.2 |  |  |
